# Activity calls are given as the source filed them. The rule behind the calls is not given here.
# Tests used:
# [1] = biological target: T1, P-selectin/P-selectin glycoprotein ligand 1 (Homo sapiens, UniProt P16109+Q14242); assay: Inhibition of PSEL/PSGL1 (unknown origin) interaction; type: protein assay
# T1 sequence (Q14242 whole entry): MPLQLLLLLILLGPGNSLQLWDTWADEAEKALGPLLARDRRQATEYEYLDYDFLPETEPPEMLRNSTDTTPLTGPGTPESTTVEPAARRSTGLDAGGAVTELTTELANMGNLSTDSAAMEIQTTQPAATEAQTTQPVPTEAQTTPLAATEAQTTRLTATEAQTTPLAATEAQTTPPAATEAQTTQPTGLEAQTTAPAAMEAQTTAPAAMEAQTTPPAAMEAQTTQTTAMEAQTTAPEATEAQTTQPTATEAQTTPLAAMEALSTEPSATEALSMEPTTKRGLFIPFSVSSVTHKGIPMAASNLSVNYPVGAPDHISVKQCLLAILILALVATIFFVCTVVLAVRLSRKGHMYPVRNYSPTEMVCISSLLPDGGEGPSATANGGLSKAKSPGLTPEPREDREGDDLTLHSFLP
# T1 sequence (P16109 whole entry): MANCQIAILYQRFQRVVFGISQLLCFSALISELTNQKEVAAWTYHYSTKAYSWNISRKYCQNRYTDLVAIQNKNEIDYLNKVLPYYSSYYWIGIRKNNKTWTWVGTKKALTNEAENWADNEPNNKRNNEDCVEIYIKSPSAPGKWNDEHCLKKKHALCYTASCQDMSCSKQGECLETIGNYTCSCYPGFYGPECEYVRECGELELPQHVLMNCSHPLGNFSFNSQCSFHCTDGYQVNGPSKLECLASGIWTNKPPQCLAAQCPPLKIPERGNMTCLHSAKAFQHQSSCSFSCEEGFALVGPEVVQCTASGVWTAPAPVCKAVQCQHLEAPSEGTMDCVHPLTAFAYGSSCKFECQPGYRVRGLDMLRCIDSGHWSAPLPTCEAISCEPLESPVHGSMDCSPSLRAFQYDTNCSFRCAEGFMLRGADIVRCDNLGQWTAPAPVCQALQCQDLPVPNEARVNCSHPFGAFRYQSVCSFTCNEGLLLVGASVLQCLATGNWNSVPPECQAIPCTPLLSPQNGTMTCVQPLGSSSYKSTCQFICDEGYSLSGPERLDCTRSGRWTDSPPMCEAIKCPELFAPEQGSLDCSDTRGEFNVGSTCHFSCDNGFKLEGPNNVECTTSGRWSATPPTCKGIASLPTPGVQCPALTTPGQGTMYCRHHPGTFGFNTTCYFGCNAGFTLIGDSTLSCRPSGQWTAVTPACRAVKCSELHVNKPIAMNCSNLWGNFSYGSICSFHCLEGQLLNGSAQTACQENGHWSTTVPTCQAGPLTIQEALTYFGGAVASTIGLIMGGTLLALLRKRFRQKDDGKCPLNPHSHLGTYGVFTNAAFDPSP
# Method in brief: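 Hexasaccharide dilution series mixed with 50 nM PSEL and passed over a PSGL1-Fc-coated SPR surface. Equilibrium response was measured. IC50 came from nonlinear regression of response vs concentration, and Ki from the Cheng–Prusoff equation.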
# [2] = biological target: T2, Heparanase (Homo sapiens) (UniProt Q9Y251); assay: Inhibition of recombinant heparanase (unknown origin) using biotin-cryptate-labeled heparan sulfate as substrate at 0.03 to 8 mg/ml preincubated for 15 mins prior to substrate challenge by TR-FRET assay
# T2 sequence (whole entry): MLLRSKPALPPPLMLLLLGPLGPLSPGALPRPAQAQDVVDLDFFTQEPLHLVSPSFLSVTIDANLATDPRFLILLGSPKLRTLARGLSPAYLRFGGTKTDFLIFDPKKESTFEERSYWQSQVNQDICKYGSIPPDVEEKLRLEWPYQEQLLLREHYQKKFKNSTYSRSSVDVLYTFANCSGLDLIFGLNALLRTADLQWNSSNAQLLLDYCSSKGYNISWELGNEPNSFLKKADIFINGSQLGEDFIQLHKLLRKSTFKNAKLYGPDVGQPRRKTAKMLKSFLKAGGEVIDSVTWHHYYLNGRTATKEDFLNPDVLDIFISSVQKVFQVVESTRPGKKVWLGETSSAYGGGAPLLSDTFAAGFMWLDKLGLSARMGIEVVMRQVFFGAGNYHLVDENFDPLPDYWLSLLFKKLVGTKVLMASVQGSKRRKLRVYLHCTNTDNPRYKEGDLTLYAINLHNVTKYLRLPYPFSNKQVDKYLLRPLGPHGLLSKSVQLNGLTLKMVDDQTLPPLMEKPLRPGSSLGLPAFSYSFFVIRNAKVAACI
# Method in brief: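 Recombinant heparanase was preincubated with compound at various concentrations for 15 min at 37 °C. It was then added to biotin-cryptate-labeled heparan sulfate substrate with streptavidin-XL665 for 1 h at 37 °C. Read-out was TR-FRET between europium cryptate and XL665.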
# [3] = biological target: Stromal cell-derived factor 1 (Homo sapiens, UniProt P48061); assay: Binding affinity to human recombinant CXCL12 by surface plasmon resonance assay
# Method in brief: (§1)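 Biotinylated low-molecular-weight heparin was captured on a neutravidin surface. Protein at varying concentrations was mixed with a hexasaccharide dilution series and injected. Free protein was read from a quadratic slope-vs-concentration standard curve. KD = [P_free][H_total]/[P_bound], averaged over three hexasaccharide concentrations.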
# Platelet factor 4 = biological target: T3, Platelet factor 4 (Homo sapiens, UniProt P02776); assay: Binding affinity to human recombinant CXCL4 by surface plasmon resonance assay; method in brief: as §1
# T3 sequence (P02776 whole entry): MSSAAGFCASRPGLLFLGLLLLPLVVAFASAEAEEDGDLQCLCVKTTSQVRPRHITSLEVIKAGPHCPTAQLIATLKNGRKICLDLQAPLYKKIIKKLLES
# [4] = Binding affinity to human recombinant IL-23 by surface plasmon resonance assay; method in brief: as §1
# Interferon gamma = biological target: T4, Interferon gamma (Homo sapiens, UniProt P01579); assay: Binding affinity to human recombinant IFN-gamma by surface plasmon resonance assay; method in brief: as §1
# T4 sequence (P01579 whole entry): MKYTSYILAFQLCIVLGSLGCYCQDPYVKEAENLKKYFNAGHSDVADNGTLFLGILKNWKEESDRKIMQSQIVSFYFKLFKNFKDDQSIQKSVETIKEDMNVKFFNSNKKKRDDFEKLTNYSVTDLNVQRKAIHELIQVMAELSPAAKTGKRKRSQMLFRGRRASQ
# C-C motif chemokine 2 = C-C motif chemokine 2 (Homo sapiens, UniProt P13500); assay: Binding affinity to human recombinant CCL2 by surface plasmon resonance assay; method in brief: as §1
# [5] = biological target: Fibroblast growth factor 1 (Homo sapiens, UniProt P05230); assay: Binding affinity to human recombinant FGF1 by surface plasmon resonance assay; method in brief: as §1
# Chain of Fibroblast growth factor 1 (P05230 whole entry): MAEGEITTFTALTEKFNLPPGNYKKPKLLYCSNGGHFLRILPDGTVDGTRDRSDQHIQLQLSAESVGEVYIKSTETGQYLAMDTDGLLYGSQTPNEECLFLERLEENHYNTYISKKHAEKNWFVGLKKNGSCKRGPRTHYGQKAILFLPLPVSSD
# Chain of Stromal cell-derived factor 1 (P48061 whole entry): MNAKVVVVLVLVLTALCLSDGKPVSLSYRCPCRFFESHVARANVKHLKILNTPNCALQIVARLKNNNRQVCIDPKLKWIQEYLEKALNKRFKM
# Chain of C-C motif chemokine 2 (P13500 whole entry): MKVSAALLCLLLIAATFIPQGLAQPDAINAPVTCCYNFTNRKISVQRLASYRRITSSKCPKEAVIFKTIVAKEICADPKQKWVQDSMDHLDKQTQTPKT
Ki [1],inhibition [2],Kd [3],Kd (Platelet factor 4),Kd [4],Kd (Interferon gamma),Kd (C-C motif chemokine 2),Kd [5],SMILES
250 µM,Active,77 µM,–,–,–,–,–,CCCCCO[C@H]1O[C@H](COS(=O)(=O)O)[C@@H](O[C@@H]2O[C@@H](C(=O)O)[C@@H](O[C@H]3O[C@H](COS(=O)(=O)O)[C@@H](O[C@@H]4O[C@@H](C(=O)O)[C@@H](O[C@H]5O[C@H](COS(=O)(=O)O)[C@@H](O[C@@H]6O[C@@H](C(=O)O)[C@@H](O)[C@H](O)[C@H]6OS(=O)(=O)O)[C@H](O)[C@H]5NC(C)=O)[C@H](O)[C@H]4OS(=O)(=O)O)[C@H](O)[C@H]3NC(C)=O)[C@H](O)[C@H]2OS(=O)(=O)O)[C@H](O)[C@H]1NC(C)=O
96 µM,–,24 µM,3 µM,4 µM,7 µM,61 µM,–,CCCCCO[C@H]1O[C@H](COS(=O)(=O)O)[C@@H](O[C@@H]2O[C@@H](C(=O)O)[C@@H](O[C@H]3O[C@H](COS(=O)(=O)O)[C@@H](O[C@@H]4O[C@@H](C(=O)O)[C@@H](O[C@H]5O[C@H](COS(=O)(=O)O)[C@@H](O[C@@H]6O[C@@H](C(=O)O)[C@@H](O)[C@H](O)[C@H]6OS(=O)(=O)O)[C@H](O)[C@H]5NC(C)=O)[C@H](O)[C@H]4OS(=O)(=O)O)[C@H](O)[C@H]3NS(=O)(=O)O)[C@H](O)[C@H]2O)[C@H](O)[C@H]1NC(C)=O
358 µM,Active,–,–,7 µM,10 µM,–,8 µM,NCCCCCO[C@H]1O[C@H](CO)[C@@H](O[C@@H]2O[C@@H](C(=O)O)[C@@H](O[C@H]3O[C@H](CO)[C@@H](O[C@@H]4O[C@@H](C(=O)O)[C@@H](O[C@H]5O[C@H](CO)[C@@H](O[C@@H]6O[C@@H](C(=O)O)[C@@H](O)[C@H](O)[C@H]6OS(=O)(=O)O)[C@H](O)[C@H]5NS(=O)(=O)O)[C@H](O)[C@H]4OS(=O)(=O)O)[C@H](O)[C@H]3NS(=O)(=O)O)[C@H](O)[C@H]2OS(=O)(=O)O)[C@H](O)[C@H]1NS(=O)(=O)O

# From ChEMBL document CHEMBL3286317, “Synthesis and biological evaluation of a unique heparin mimetic hexasaccharide for structure-activity relationship studies” (J Med Chem, 2014)
